Published values of several laboratories.
Each line is one published result; the experiments were not run side by side. pIC50: −log10 of the molar value.
Read-out: cell growth or viability

SMILES | cell line | technique | time | pIC50
CC[C@H](C)[C@H](NC(=O)CN)C(=O)NCC(=O)N[C@@H](C)C(=O)N[C@H](C(=O)N[C@@H](CC(C)C)C(=O)N[C@@H](CCCCN)C(=O)N[C@H](C(=O)N[C@@H](CC(C)C)C(=O)N[C@H](C(=O)N[C@H](C(=O)NCC(=O)N[C@@H](CC(C)C)C(=O)N1CCC[C@H]1C(=O)N[C@@H](C)C(=O)N[C@@H](CC(C)C)C(=O)N[C@H](C(=O)N[C@@H](CO)C(=O)N[C@@H](Cc1c[nH]c2ccccc12)C(=O)N[C@H](C(=O)N[C@@H](CCCCN)C(=O)N[C@@H](CCCNC(=N)N)C(=O)N[C@@H](CCCCN)C(=O)N[C@@H](CCCNC(=N)N)C(=O)N[C@@H](CCC(N)=O)C(=O)N[C@@H](CCC(N)=O)C(N)=O)[C@@H](C)CC)[C@@H](C)CC)[C@@H](C)O)[C@@H](C)O)C(C)C)C(C)C | HEK293 | MTT | 24 h | 5.33
C[C@H](NC(=O)[C@H](Cc1c[nH]c2ccccc12)NC(=O)CNC(=O)[C@H](CCCNC(=N)N)NC(=O)[C@H](Cc1c[nH]c2ccccc12)NC(=O)[C@H](Cc1c[nH]c2ccccc12)NC(=O)[C@H](CO)NC(=O)[C@H](CO)NC(=O)[C@H](Cc1c[nH]c2ccccc12)NC(=O)CN)C(=O)N[C@@H](CCCCN)C(=O)N[C@@H](Cc1c[nH]c2ccccc12)C(=O)N[C@@H](C)C(=O)N[C@@H](CO)C(=O)N[C@@H](CCCCN)C(=O)NCC(=O)N[C@@H](Cc1c[nH]c2ccccc12)C(=O)NCC(=O)N[C@@H](CCCCN)C(N)=O | HEK293 | MTT | – | 4.47
[C-]#[O+].[C-]#[O+].[C-]#[O+].[C-]#[O+].[C-]#[O+].[C-]#[O+].[C-]#[O+].[C-]#[O+].[C-]#[O+].[C-]#[O+].[Mn].[Mn] | HEK293 | MTT | 48 h | 5.26
CC[C@H](C)[C@H](NC(=O)[C@H](CO)NC(=O)[C@H](CO)NC(=O)[C@H](Cc1ccccc1)NC(=O)CN)C(=O)N[C@@H](Cc1ccccc1)C(=O)N[C@@H](CCCCNC(=N)N)C(=O)NCC(=O)N[C@H](C(=O)N[C@@H](C)C(=O)N[C@@H](CCCCNC(=N)N)C(=O)N[C@@H](Cc1ccccc1)C(=O)N[C@@H](C)C(=O)N[C@@H](CO)C(=O)N[C@@H](CCCCNC(=N)N)C(=O)NCC(=O)N[C@@H](CC(C)C)C(=O)NCC(=O)N[C@@H](CCCCNC(=N)N)C(N)=O)C(C)C | HEK293 | MTT | – | < 4.00
CC(C)C[C@H](NC(=O)[C@H](CO)NC(=O)[C@H](CO)NC(=O)CNC(=O)[C@@H]1CCCN1C(=O)[C@H](Cc1ccc(O)cc1)NC(=O)[C@H](CC(C)C)NC(=O)[C@H](CO)NC(=O)[C@H](CS)NC(=O)[C@H](CC(C)C)NC(=O)[C@@H](N)CC(C)C)C(=O)O | NCI-H1975 | MTT | 72 h | < 4.00
Cc1ncsc1-c1ccc([C@H](C)NC(=O)[C@@H]2C[C@@H](O)CN2C(=O)[C@@H](c2cc(N3CCC(CN4CCC(OC5CC(Oc6cc(N7C8CCC7CN(c7cc(-c9ccccc9O)nnc7N)C8)ccn6)C5)CC4)CC3)no2)C(C)C)cc1 (some centres unmarked) | HCC515 | ATP luminescence | 7 days | 7.28
N.N.[Cl][Pt][Cl] | HEK293 | MTT | 48 h | 4.75
N.N.[Cl][Pt][Cl] | KARPAS-422 | ATP luminescence | 72 h | 5.15
